Results gathered from unrelated publications.
Each line is one published result; the experiments were not run side by side.
CIT: Citron Rho-interacting kinase (CIT, Homo sapiens, UniProt O14578)
RET: Proto-oncogene tyrosine-protein kinase receptor Ret (RET, Homo sapiens, UniProt P07949)
BAZ2A bromodomain: Bromodomain adjacent to zinc finger domain protein 2A, bromodomain (BAZ2A, Homo sapiens, UniProt Q9UIF9)
Nos2: Nitric oxide synthase, inducible (Nos2, Mus musculus, UniProt P29477)

Compound | target | observed | action | method | concentration | quantity | value
CCN(c1cc(C#CCN2CCOCC2)cc(C(=O)NCc2c(C)cc(C)[nH]c2=O)c1C)[C@H]1CC[C@H](N(C)CCOC)CC1 | Histone-lysine N-methyltransferase EZH1 (EZH1, Homo sapiens, UniProt Q92800) | enzyme activity | inhibitor |  | 1 µM | inhibition | 98%
CC/C(=N\NC(=O)NCc1cccc(O)c1)c1ccc(O)c(C)c1O | CIT | enzyme activity | inhibitor |  | 0.1 µM | inhibition | -4.1%
O=C(Nc1ccc(NC(=O)c2ccoc2)cc1C(F)(F)F)Nc1ccc(NC(=O)c2ccoc2)cc1C(F)(F)F | RET | enzyme activity | inhibitor | radiometric | 10 µM | remaining activity | 101%
Cc1ccc(C(=O)Nc2ccc(CN3CCN(C)CC3)c(C(F)(F)F)c2)cc1C#Cc1cnc2cccnn12 | Phosphatidylinositol 5-phosphate 4-kinase type-2 gamma (PIP4K2C, Homo sapiens, UniProt Q8TBX8) | cell-free assay |  |  | 23.5 nM | remaining signal | 99%
N#Cc1ccc(/C=C/CN(CC[C@H](N)C(=O)O)C[C@H]2O[C@@H](n3cnc4c(N)ncnc43)[C@H](O)[C@@H]2O)cc1 | Phenylethanolamine N-methyltransferase (PNMT, Homo sapiens, UniProt P11086) | enzyme activity | inhibitor |  | 1 µM | activity vs control | 96%
Cc1cc2c(cc1N1C(=O)c3cccc4c(Cl)ccc(c34)C1=O)n(C)c(=O)n2C | BAZ2A bromodomain | thermal stability |  | DSF | 10 µM | ΔTm | 0 °C
COCC(=O)Nc1cc(C(=O)NCCc2cnn(C)c2)cc2ncn(CCc3ccccc3)c12 | RET | enzyme activity | inhibitor | radiometric | 10 µM | remaining activity | 109%
O=C(NCCCNc1nc(Nc2cccc(NC(=O)N3CCCC3)c2)ncc1I)c1cccs1 | MAP/microtubule affinity-regulating kinase 4 (MARK4, Homo sapiens, UniProt Q96L34) | enzyme activity | inhibitor | radiometric | 1 µM | remaining activity | 2%
Cc1cnc(Nc2ccc(OCCN3CCCC3)cc2)nc1Nc1cccc(S(=O)(=O)NC(C)(C)C)c1 | Histone-lysine N-methyltransferase ASH1L (ASH1L, Homo sapiens, UniProt Q9NR48) | thermal stability |  | DSF | 10 µM | ΔTm | 0.24 °C
CC(C)[C@@H]1NC(=O)[C@@H]2CCCN2C(=O)[C@H](Cc2ccccc2)NC(=O)CSC[C@@H](C(=O)N[C@@H](Cc2ccc(O)cc2)C(N)=O)NC(=O)[C@H](Cc2c[nH]c3ccccc23)NC(=O)[C@H](CCCCN)NC(=O)[C@H](Cc2ccccc2)N(C)C(=O)[C@H](Cc2ccccc2)NC1=O | Stimulator of interferon genes protein (STING1, Homo sapiens, UniProt Q86WV6, H232R) | binding |  | SPR |  | kon | 71000 M⁻¹ s⁻¹
O=c1occcc1O | Nos2 | enzyme activity | inhibitor |  | 1 mM | inhibition | > 40%
CCCOc1ccc(OC)c(F)c1C(=O)c1ccc(C(=O)N[C@@H]2CNC[C@H]2NC(=O)c2ccc3[nH]ncc3c2)cc1 | RET | enzyme activity | inhibitor |  | 0.75 µM | remaining activity | 41%
O=C(O)c1ncccc1O | Nos2 | enzyme activity | inhibitor |  | 1 mM | inhibition | > 40%
O=C(COc1ccc(Cl)cc1C(=O)Nc1ccccc1)Nc1cc(Cl)ccc1-n1cncn1 | RET | enzyme activity | inhibitor | radiometric | 10 µM | remaining activity | 111%
C=C(F)[C@](N)(CCCCN)C(=O)O | Lysine decarboxylase (Hafnia alvei, UniProt P05033) | enzyme activity | inhibitor | absorbance |  | KI (inactivation) | 620 µM
CCn1cc(C(=O)Nc2cccc(O)c2)c(=O)c2cc(F)c(N3CCN(C(C)=O)CC3)cc21 | RET | enzyme activity | inhibitor | radiometric | 0.1 µM | remaining activity | 90.9%
Cc1nc(O)nc(O)c1C | Nos2 | enzyme activity | inhibitor |  | 1 mM | inhibition | > 40%
Oc1ccc(-c2nc(-c3ccncc3)c(-c3ccc(F)cc3)[nH]2)cc1 | BAZ2A bromodomain | thermal stability |  | DSF | 10 µM | ΔTm | 0.16 °C
O=C(NCc1cccnc1-n1cnc2ccccc21)c1ccc2[nH]c(=O)[nH]c2c1 | RET | enzyme activity | inhibitor | radiometric | 10 µM | remaining activity | 90.8%
Cc1nn(C)c2ncc(C(=O)NC(=O)Nc3ccc(F)c(C(F)(F)F)c3)cc12 | C5a anaphylatoxin chemotactic receptor 1 (C5AR1, Homo sapiens, UniProt P21730) | ligand displacement |  | radioligand | 10 µM | inhibition | < 10%
Cc1ccc(Nc2nc(N3CCN(C(=O)c4ccco4)CC3)nc3[nH]ncc23)cc1 | RET | enzyme activity | inhibitor | radiometric | 10 µM | remaining activity | 99.9%
C[S+]([O-])c1ccc(-c2nc(-c3ccncc3)c(-c3ccc(F)cc3)[nH]2)cc1 (stereo not drawn) | BAZ2A bromodomain | thermal stability |  | DSF | 10 µM | ΔTm | -0.19 °C
COCC(=O)Nc1cc(C(=O)N(C)CCc2c(C)n[nH]c2C)c2c(c1)ncn2Cc1ccc(F)cc1 | RET | enzyme activity | inhibitor | radiometric | 10 µM | remaining activity | 117%
O=C(CCCCCCCCc1ccc(O)cc1)c1c(O)cccc1O | Bifunctional epoxide hydrolase 2 (EPHX2, Homo sapiens, UniProt P34913) | enzyme activity | inhibitor | fluorescence | 100 µM | inhibition | 93.5%
Nc1ncnc2occ(-c3ccc(NC(=O)Nc4cc(C(F)(F)F)ccc4F)cc3)c12 | CIT | cell-free assay | inhibitor |  | 20 µM | remaining signal | 1.3%
COc1cc(NC(=O)Nc2ccc(C)c(F)c2)cc2sc(NC(=O)c3ccccc3)nc12 | RET | enzyme activity | inhibitor | radiometric | 0.1 µM | remaining activity | 107%
Cn1cnc(Br)c1C1=CN(c2ncnc3[nH]cnc23)CCS1 | Serine/threonine-protein kinase LATS2 (LATS2, Homo sapiens, UniProt Q9NRM7) | enzyme activity | inhibitor | radiometric | 2 µM | inhibition | 83.8%
